Assay results as given in ChEMBL document CHEMBL4325926, “Potent Antimalarial 2-Pyrazolyl Quinolone bc 1 (Qi) Inhibitors with Improved Drug-like Properties” (ACS Med Chem Lett, 2018).
≈ marks a conversion by molar mass, not a printed value. Blank lines part the entries; values can stand above or below the molecule they belong to. Calls of active or inactive are those of the source. The calls are words filed in the database; no cut-off is given here.

Key:
Plasmodium falciparum [1] = test: Antimalarial activity against chloroquine-sensitive Plasmodium falciparum 3D7 measured after 48 hrs by SYBR green1 dye based fluorescence assay; assay type: functional, organism-based; conditions: 3D7, 48 h
HepG2 = test: Cytotoxicity against human HepG2 cells after 24 hrs by MTT assay; assay type: cell-based; conditions: HepG2, 24 h
Plasmodium falciparum [2] = test: Antimalarial activity against chloroquine-resistant Plasmodium falciparum W2 measured after 48 hrs by SYBR green1 dye based fluorescence assay; assay type: functional, organism-based; conditions: W2, 48 h
[3] = Inhibition of recombinant Plasmodium falciparum NDH2 expressed in Escherichia coli using NADH as substrate
Plasmodium falciparum [4] = test: Antimalarial activity against chloroquine-resistant Plasmodium falciparum TM90C2B harboring Y268S mutant measured after 48 hrs by SYBR green1 dye based fluorescence assay; assay type: functional, organism-based
[5] = Aqueous solubility of the compound in pH 7.4 phosphate buffered saline; assay type: physicochemical
Method in brief: (§1)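 In vitro DMPK measurements performed by an external DMPK group. Aqueous solubility measured in pH 7.4 PBS buffer. Protein binding measured in human plasma.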

[6] = Therapeutic index, ratio of IC50 for human HepG2 cells to IC50 for chloroquine-sensitive Plasmodium falciparum 3D7
[7] = Protein binding in human plasma; assay type: ADME, cell-free; conditions: read-out: PPB; method in brief: as §1
[8] = Inhibition of Plasmodium falciparum cytochrome bc1 complex using cytochrome-c as substrate and decylubiquinol as donor by spectrophotometric method
Plasmodium falciparum [9] = test: Antimalarial activity against Plasmodium falciparum TX13 expressing yeast dihydroorotate dehydrogenase at >1000 nM; assay type: functional, organism-based

- IC50 (Plasmodium falciparum [1]): 299 nM
Compound: CC(C)c1c(-c2cnn(Cc3ccc(OC(F)(F)F)cc3)c2)[nH]c2ccccc2c1=O

- IC50 (Plasmodium falciparum [1]): 690 nM
Compound: O=c1cc(-c2cnn(CCN3CCOCC3)c2)[nH]c2ccccc12

- IC50 (Plasmodium falciparum [1]): > 1000 nM
Compound: Cc1c(-c2ccc(-c3cnn(CCN4CCOCC4)c3)nc2)[nH]c2ccccc2c1=O

- IC50 (Plasmodium falciparum [1]): 810 nM
Compound: Cc1c(-c2cnn(Cc3ccc(OC(F)(F)F)cc3)c2)[nH]c2cc(C(F)(F)F)ccc2c1=O

Compound: CC/C(=C(\c1ccccc1)c1ccc(OCCN(C)C)cc1)c1ccccc1 [TAMOXIFEN]
- IC50 (HepG2): 12000 nM

- IC50 (Plasmodium falciparum [1]): 89 nM
Compound: CCOC(=O)c1c(-c2cnn(Cc3ccc(OC(F)(F)F)cc3)c2)[nH]c2ccccc2c1=O

- IC50 (Plasmodium falciparum [1]): 110 nM
Compound: Cc1c(-c2cnn(Cc3ccc(OC(F)(F)F)cc3)c2)[nH]c2ccc(Cl)cc2c1=O

- IC50 (Plasmodium falciparum [1]): 541 nM
Compound: COc1ccc2c(=O)cc(-c3ccn(Cc4ccc(OC(F)(F)F)cc4)n3)[nH]c2c1

- IC50 (Plasmodium falciparum [1]): 74 nM
Compound: O=c1cc(-c2cnn(Cc3ccc(OC(F)(F)F)cc3)c2)[nH]c2ccccc12

Compound: O=C1C(O)=C([C@H]2CC[C@H](c3ccc(Cl)cc3)CC2)C(=O)c2ccccc21 [ATOVAQUONE]
- IC50 (Plasmodium falciparum [2]): 0.3 nM
- IC50 [3]: 10000 nM

Compound: Cc1c(-c2ccn(Cc3ccc(OC(F)(F)F)cc3)n2)[nH]c2ccccc2c1=O
- IC50 (Plasmodium falciparum [1]): 270 nM
- IC50 (Plasmodium falciparum [2]): 49 nM
- IC50 (Plasmodium falciparum [4]): 300 nM
- IC50 [3]: 68 nM
- solubility [5]: 0.4 µM (≈ 0.16 µg/mL)
- IC50 (HepG2): 21200 nM
- selectivity ratio [6]: 79

- IC50 (Plasmodium falciparum [1]): > 1000 nM
Compound: Cc1c(-c2cnn(CCc3ccc(OC(F)(F)F)cc3)c2)[nH]c2ccccc2c1=O

- solubility [5]: 0.03 µM (≈ 0.0123 µg/mL)
Compound: Cc1c(-c2ccc(Cc3ccc(OC(F)(F)F)cc3)cc2)[nH]c2ccccc2c1=O

Compound: Cc1c(-c2cnn(Cc3ccc(OC(F)(F)F)cc3)c2)[nH]c2ccccc2c1=O
- IC50 (Plasmodium falciparum [1]): 100 nM
- IC50 (Plasmodium falciparum [2]): 33 nM
- IC50 [3]: 837 nM
- solubility [5]: 0.1 µM (≈ 0.0399 µg/mL)
- IC50 (HepG2): 13000 nM
- selectivity ratio [6]: 130

- IC50 (Plasmodium falciparum [1]): 580 nM
Compound: O=c1cc(-c2cnn(Cc3ccc(C(F)(F)F)nc3)c2)[nH]c2ccccc12

- IC50 (Plasmodium falciparum [1]): 50 nM
Compound: Cc1c(-c2cnn(Cc3ccc(OC(F)(F)F)cc3)c2)[nH]c2cc(Cl)ccc2c1=O

- IC50 (Plasmodium falciparum [1]): 419 nM
Compound: COc1ccc2c(=O)cc(-c3cnn(Cc4ccc(OC(F)(F)F)cc4)c3)[nH]c2c1

- IC50 (Plasmodium falciparum [1]): 376 nM
Compound: COc1ccc2c(=O)c(Cl)c(-c3ccn(Cc4ccc(OC(F)(F)F)cc4)n3)[nH]c2c1

Compound: O=c1c(Cl)c(-c2cnn(Cc3ccc(OC(F)(F)F)cc3)c2)[nH]c2ccccc12
- IC50 (Plasmodium falciparum [1]): 166 nM
- IC50 (Plasmodium falciparum [2]): 14 nM
- solubility [5]: 0.01 µM (≈ 0.0042 µg/mL)
- fraction unbound [7]: < 0.001
- IC50 (HepG2): 28400 nM
- selectivity ratio [6]: 171

- IC50 (Plasmodium falciparum [1]): 80 nM
Compound: Cc1c(-c2cnn(Cc3ccc(OC(F)(F)F)cc3)c2)[nH]c2cc(F)ccc2c1=O

- IC50 (Plasmodium falciparum [1]): 160 nM
Compound: O=c1cc(-c2cnn(Cc3ccc(F)cc3)c2)[nH]c2ccccc12

- IC50 (Plasmodium falciparum [1]): 54 nM
Compound: Cc1c(-c2cnn(Cc3ccc(OC(F)(F)F)cc3)c2)[nH]c2ccc(F)cc2c1=O

Compound: COc1ccc2c(=O)c(C)c(-c3cnn(Cc4ccc(OC(F)(F)F)cc4)c3)[nH]c2c1
- IC50 (Plasmodium falciparum [1]): 33 nM
- IC50 (Plasmodium falciparum [2]): 15 nM
- IC50 (Plasmodium falciparum [4]): 500 nM
- IC50 [8]: 0.75 nM
- IC50 [3]: 1000 nM
- solubility [5]: 0.3 µM (≈ 0.129 µg/mL)
- IC50 (HepG2): 11000 nM
- selectivity ratio [6]: 333

Compound: C=C(C)[C@H]1Cc2c(ccc3c2O[C@@H]2COc4cc(OC)c(OC)cc4[C@@H]2C3=O)O1 [ROTENONE]
- IC50 (HepG2): 1520 nM

- IC50 (Plasmodium falciparum [1]): 88 nM
- solubility [5]: 0.2 µM (≈ 0.0827 µg/mL)
Compound: CCc1c(-c2cnn(Cc3ccc(OC(F)(F)F)cc3)c2)[nH]c2ccccc2c1=O
- IC50 (HepG2): 19300 nM
- selectivity ratio [6]: 219

Compound: COc1ccc2c(=O)c(Cl)c(-c3cnn(Cc4ccc(OC(F)(F)F)cc4)c3)[nH]c2c1
- IC50 (Plasmodium falciparum [1]): 91 nM
- IC50 (Plasmodium falciparum [2]): 11 nM
- IC50 (Plasmodium falciparum [4]): 110 nM
- Activity (Plasmodium falciparum [9]): inactive

- IC50 (Plasmodium falciparum [1]): > 1000 nM
Compound: Cc1c(-c2ccc(-c3cnn(CCN4CCOCC4)c3)cc2)[nH]c2ccccc2c1=O
